The nature of assay [1]: reduced viability of SK-BR-3 breast cancer cells – cell-based, 24 h, human, pilot screen (AID 572;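 active means viability at or below 10% of carrier control in both of two separate runs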;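 further: compound exposure lasted between 18 and 24 h rather than exactly 24 h; 100% = carrier-treated control wells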). The settings on record: SK-BR-3 viability, CellTiter-Glo luminescence, at 10 µM, stronger effect = lower value.
Assay [2] can be described thus: HUVEC growth inhibition – cell-based, human, primary screen (AID 575;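 active means viability at or below 30% in both replicate assays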;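 further: 100% = median of untreated cell wells with 0.1% DMSO on each plate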). The conditions noted are these: HUVEC proliferation, CellTiter-Glo luminescence, 72 h; at 10 µM; stronger effect = lower value. In outline:
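Test system – primary HUVEC, no more than 12 passages · Dosing – one dose, 10 µM final, 0.1% DMSO · Times – 72 h treatment at 37 °C · Measured by – ATP-based CellTiter-Glo luminescent read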
On the technique in general: Cellular ATP, detected with luciferase, serves as a proxy for viable cell number.

The nature of assay [3]: H69AR cell proliferation blockers – human, duplicate replicates, primary screen (AID 580;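 active means viability at or under a set limit in both replicates, limit being median viability minus 3 SD, cut at about 48% in these data, passing the limit was not always enough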;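 further: 100% = mean luminescence of untreated wells and 0% = no signal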). The conditions noted are these: H69AR lung tumor cells viability, ATP luminescence, 72 h; at 10 µM; stronger effect = lower value.
A short description of assay [4]: MRP1 drug-resistance reversers in H69AR cells – cell-based, doxorubicin co-treatment, pilot screen (AID 601;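 active means viability loss from added drug above about 55%, and viability with drug at most 40%, in both replicates, limit read from the data, passing the limit was not always enough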). The settings on record: CellTiter-Glo, 72 h, at 10 µM; for differential viability (reversal): stronger effect = higher value.
Assay [5] is described as follows: yeast transport mutant growth inhibition pilot in 384-well plates, post-Golgi transport modulator project (AID 636; in the data active means inhibition above about 31%). The conditions noted are these: absorbance 615 nm, about 18 h, stronger effect = higher value.
Assay [6] in a line: growth suppression of yeast trafficking mutant, preliminary HTS, modulators of trafficking downstream of Golgi apparatus project, 1536-format plate, OD 615 nm (AID 637). The settings on record: yeast transport mutant growth, absorbance 615 nm, 18 h; stronger effect = higher value.
Setting [7] is: H69AR cells + 2 uM doxorubicin, measured here: viability with 2 uM doxorubicin, stronger effect = lower value.
[8] abbreviates: H69AR cells, compound alone cytotoxicity.

Active and inactive are the calls of the source. Unless noted, no stated cut-off is given here; in the data, active means inhibition above about 30%; inactive means the rest.

A word on the viability: it is a read-out of living cells in per cent, often relative to untreated cells. A word on the inhibition: it is the change of the read-out against control, counted positive when it falls.

As to `O=C(NC(C(=O)c1ccccc1)N1CCOCC1)c1cccs1` (centres undefined), the viability in assay [1] is 87% (inactive); in assay [2], 100% (inactive); in assay [3], 96% (inactive); in assay [4] (setting [7]) it was 81%; in assay [4] (setting [8]), 96%. The differential viability (reversal) in assay [4] (H69AR cells + 2 uM doxorubicin) is 15% (inactive). The inhibition in assay [5] is -1.22% (inactive); in assay [6], -4.36% (inactive).

Turning to `COc1ccc(-c2nsc(SCC(=O)Nc3cc(C)on3)n2)cc1`, the viability in assay [1] is 79% (inactive); in assay [2], 79.4% (inactive); in assay [3], 84.8% (inactive); in assay [4] (setting [7]), 90.2%; in assay [4] (setting [8]), 84.8%. Further, in assay [4] (H69AR cells + 2 uM doxorubicin), the differential viability (reversal) was -5.36% (inactive). Further, the inhibition in assay [5] was -5.07% (inactive); in assay [6], 3.09% (inactive).

With `CNC(=O)Oc1ccc2c(c1)[C@]1(C)CCN(C)[C@@H]1N2C`, the viability in assay [1] is 112% (inactive); in assay [2], 104% (inactive); in assay [3], 93.9% (inactive); in assay [4] (setting [7]), 101%; in assay [4] (setting [8]), 93.9%. In addition, the differential viability (reversal) in assay [4] (H69AR cells + 2 uM doxorubicin) is -7% (inactive). The inhibition in assay [5] is -3.12% (inactive); in assay [6], 2% (inactive).

Regarding `CCN1C(=O)C2(C(C#N)=C(N)Oc3n[nH]c(C(C)C)c32)c2ccccc21` (centres undefined), the viability in assay [1] is 113% (inactive); in assay [2] it was 103% (inactive); in assay [3], 89.2% (inactive); in assay [4] (setting [7]), 90.2%; in assay [4] (setting [8]) it was 89.2%. The differential viability (reversal) in assay [4] (H69AR cells + 2 uM doxorubicin) was -1.03% (inactive). The inhibition in assay [5] is -8.9% (inactive); in assay [6] it was -0.81% (inactive).

Regarding `Cc1ccc2nc(C(F)(F)F)c(C#N)c(N)c2c1`, the viability was 50% (inactive) in assay [1]; 78.9% (inactive) in assay [2]; 71.3% (inactive) in assay [3]; 115% in assay [4] (setting [7]); 71.3% in assay [4] (setting [8]). In assay [4] (H69AR cells + 2 uM doxorubicin), the differential viability (reversal) is -43.8% (inactive). The inhibition was -4.38% (inactive) in assay [5] and 6.55% (inactive) in assay [6].

Consider `c1ccc(Cc2nn3c(Cn4cnc5ccccc54)nnc3s2)cc1`, for which the viability in assay [1] is 128% (inactive); in assay [2] it was 78.9% (inactive); in assay [3] it was 85.8% (inactive); in assay [4] (setting [7]) it was 82.3%; in assay [4] (setting [8]), 85.8%. In addition, the differential viability (reversal) in assay [4] (H69AR cells + 2 uM doxorubicin) was 3.46% (inactive). For the same molecule, the inhibition in assay [5] is -5.34% (inactive); in assay [6], -0.65% (inactive).

On to `Cn1cnnc1Sc1nc2c(c(=O)n(C)c(=O)n2C)n1Cc1ccccc1Cl`, for which the viability in assay [1] is 72% (inactive); in assay [2] it was 98.5% (inactive); in assay [3], 90.3% (inactive); in assay [4] (setting [7]), 92.4%; in assay [4] (setting [8]) it was 90.3%. Besides, in assay [4] (H69AR cells + 2 uM doxorubicin), the differential viability (reversal) was -2.15% (inactive). Further, the inhibition in assay [5] was -3.7% (inactive); in assay [6], 0.91% (inactive).

With `CCOC(=O)C(C#N)C(c1cccnc1)c1c(C)[nH][nH]c1=O` (centres undefined), the viability in assay [1] is 77% (inactive); in assay [2] it was 107% (inactive); in assay [3] it was 105% (inactive); in assay [4] (setting [7]), 95.7%; in assay [4] (setting [8]), 105%. Further, the differential viability (reversal) in assay [4] (H69AR cells + 2 uM doxorubicin) is 9.4% (inactive). For the same molecule, the figures for the inhibition in assay [5] and in assay [6] were -7.43% (inactive) and 4% (inactive), respectively.

As to `O=C(COc1ccccc1Cl)NCCCN1CCOCC1`, the viability was 98% (inactive) in assay [1]; 86.9% (inactive) in assay [2]; 91.3% (inactive) in assay [3]; 91.9% in assay [4] (setting [7]); 91.3% in assay [4] (setting [8]). In assay [4] (H69AR cells + 2 uM doxorubicin), the differential viability (reversal) is -0.6% (inactive). For the same molecule, the inhibition in assay [5] was 3.15% (inactive); in assay [6], -2.74% (inactive).

Consider `CC(C)n1nnnc1SCC(=O)Nc1ccccc1N1CCOCC1`, for which the viability was 53% (inactive) in assay [1]; 98.4% (inactive) in assay [2]; 98.5% (inactive) in assay [3]; 99% in assay [4] (setting [7]); 98.5% in assay [4] (setting [8]). The differential viability (reversal) in assay [4] (H69AR cells + 2 uM doxorubicin) was -0.48% (inactive). Also, the results for the inhibition in assay [5] and in assay [6] were -5.75% (inactive) and 2.73% (inactive), respectively.

For `Cn1c(=O)c2c(nc(NCCNC(=O)c3ccco3)n2Cc2ccccc2Cl)n(C)c1=O`, the viability is 80% (inactive) in assay [1]; 112% (inactive) in assay [2]; 72.5% (inactive) in assay [3]; 66.7% in assay [4] (setting [7]); 72.5% in assay [4] (setting [8]). The differential viability (reversal) in assay [4] (H69AR cells + 2 uM doxorubicin) was 5.75% (inactive). For the same molecule, the inhibition in assay [5] is -7.57% (inactive); in assay [6] it was -4.36% (inactive).

Consider `NS(=O)(=O)c1ccc(C(=O)O)cc1`, for which the viability is 92% (inactive) in assay [1]; 93.4% (inactive) in assay [2]; 99% (inactive) in assay [3]; 87.5% in assay [4] (setting [7]); 99% in assay [4] (setting [8]). Further, the differential viability (reversal) in assay [4] (H69AR cells + 2 uM doxorubicin) was 11.6% (inactive). Also, the inhibition in assay [5] was 5.45% (inactive); in assay [6], -5.33% (inactive).

Regarding `CN1CCc2c(sc3c2c(=O)n(-c2ccccc2)c2nnc(SCc4ccccc4)n32)C1`, the viability in assay [1] was 77% (inactive); in assay [2], 108% (inactive); in assay [3], 95.8% (inactive); in assay [4] (setting [7]), 86%; in assay [4] (setting [8]) it was 95.8%. The differential viability (reversal) in assay [4] (H69AR cells + 2 uM doxorubicin) is 9.76% (inactive). In addition, the inhibition is -2.33% (inactive) in assay [5] and 1.82% (inactive) in assay [6].

On to `CC(C)(C)NCC(O)c1cc(O)cc(O)c1` (centres undefined), for which the viability is 127% (inactive) in assay [1]; 109% (inactive) in assay [2]; 98.9% (inactive) in assay [3]; 91.4% in assay [4] (setting [7]); 98.9% in assay [4] (setting [8]). Moreover, the differential viability (reversal) in assay [4] (H69AR cells + 2 uM doxorubicin) is 7.49% (inactive). The inhibition is -2.73% (inactive) in assay [5] and 2.5% (inactive) in assay [6].

As for `C=CCSc1nnc(-c2ccc(Cl)cc2Cl)o1`, the viability in assay [1] is 96% (inactive); in assay [2] it was 107% (inactive); in assay [3], 87.9% (inactive); in assay [4] (setting [7]), 67.9%; in assay [4] (setting [8]), 87.9%. Also, the differential viability (reversal) in assay [4] (H69AR cells + 2 uM doxorubicin) was 19.9% (inactive). Also, the inhibition in assay [5] is -5.47% (inactive); in assay [6] it was 0.73% (inactive).

In the case of `CN1C(C(=O)Nc2ccccn2)=C(O)c2ccccc2S1(=O)=O`, the viability was 115% (inactive) in assay [1]; 94.7% (inactive) in assay [2]; 101% (inactive) in assay [3]; 87.7% in assay [4] (setting [7]); 101% in assay [4] (setting [8]). The differential viability (reversal) in assay [4] (H69AR cells + 2 uM doxorubicin) is 13.4% (inactive). The values for the inhibition in assay [5] and in assay [6] were 0.39% (inactive) and -0.83% (inactive), respectively.

For the molecule `COc1ccc(C2/C(=C(/O)c3ccccc3)C(=O)C(=O)N2c2ncccn2)cc1OC` (centres undefined), the viability in assay [1] is 105% (inactive); in assay [2], 101% (inactive); in assay [3], 108% (inactive); in assay [4] (setting [7]), 99.1%; in assay [4] (setting [8]) it was 108%. Moreover, the differential viability (reversal) in assay [4] (H69AR cells + 2 uM doxorubicin) is 8.68% (inactive). Moreover, the inhibition was -4.59% (inactive) in assay [5] and -2.55% (inactive) in assay [6].

In the case of `CCN(CCCc1ccccc1)CCCc1ccccc1`, the viability in assay [1] was 76% (inactive); in assay [2], 77.6% (inactive); in assay [3], 78.6% (inactive); in assay [4] (setting [7]), 91.2%; in assay [4] (setting [8]), 78.6%. Moreover, the differential viability (reversal) in assay [4] (H69AR cells + 2 uM doxorubicin) was -12.7% (inactive). Moreover, the inhibition in assay [5] is 2.34% (inactive); in assay [6] it was 15% (inactive).

(Values after PubChem BioAssay.)
